High-throughput results deposited in PubChem BioAssay by several laboratories.
Thrombin inh – human alpha-thrombin inhibitors, primary screen, counter-screen for coagulation protease inhibitor project, biochemical, 1536-well, fluorogenic AMC substrate. inhibition, % at 5 µM. Prothrombin (Homo sapiens), P00734. hit rate 0.26% among 220,000. Boc-VPR-AMC fluorogenic substrate cleavage;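 active means inhibition at or above 40%; inactive means inhibition below 40%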;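 further: 0% = enzyme with no compound and 100% = wells without enzyme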
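Material: human alpha-thrombin protein. Incubation: reaction at ambient temperature. Technique: fluorescence of released AMC, ex 355 nm, em 460 nm. Control set: no-compound enzyme wells and no-enzyme blanks. Also added: Boc-VPR-AMC substrate, 15 µM final. Buffer or medium: pH 7.5 Tris (50 mM) with NaCl 150 mM, Tween 20 0.05%.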
FXIIa inh 1536 – human FXIIa protease inhibitors, primary screen, biochemical, 1536-well; AID 800, 2007; Coagulation factor XII (Homo sapiens), P00748; hit rate 0.3% among 220,000; purified FXIIa, Boc-QGR-AMC fluorogenic substrate, 2 h; inhibition, % at 5 µM; in the data active means inhibition above about 40%;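 further: 0% = enzyme with no compound and 100% = blank without enzyme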
KLK5 inh – human KLK5 protease inhibitors, primary screen, biochemical, 1536-well. recombinant hK5, fluorogenic AMC substrate cleavage. inhibition, % at 5 µM. hit rate 0.59% among 210,000. AID 873, 2007;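 active means inhibition of 40% or more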;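 further: 0% = enzyme controls without compound and 100% = no-enzyme blanks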
Calpain2 inh – inhibitors of pig calpain II, primary screen, biochemical, fluorogenic peptide substrate, 1536-well; hit rate 0.37% among 220,000; purified calpain II, 30 min; AID 1236, 2008; inhibition, % at 16 µM;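 active means inhibition above about 50%, limit read from the data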
FXIa inh – human FXIa protease inhibitors, primary screen, biochemical, 1536-well | hit rate 0.14% among 220,000 | purified FXIa, Boc-Glu-Ala-Arg-AMC fluorogenic substrate | inhibition, % at 5 µM | Coagulation factor XI (Homo sapiens), P03951 | AID 798, 2007;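 active means inhibition of at least 40%; inactive means inhibition below 40%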;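 further: fluorescence of freed AMC excited at 355 nm; 0% = enzyme without compound and 100% = no enzyme blank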
Furin inh – human furin inhibitors, primary screen, biochemical, fluorescence intensity; P09958; AID 463115, 2010; inhibition, % at 20 µM or 30 µM; purified furin, fluorogenic substrate cleavage; hit rate 0.061% among 220,000; in the data active means inhibition above about 25%
Target sequence (P09958 108-714 limits assumed): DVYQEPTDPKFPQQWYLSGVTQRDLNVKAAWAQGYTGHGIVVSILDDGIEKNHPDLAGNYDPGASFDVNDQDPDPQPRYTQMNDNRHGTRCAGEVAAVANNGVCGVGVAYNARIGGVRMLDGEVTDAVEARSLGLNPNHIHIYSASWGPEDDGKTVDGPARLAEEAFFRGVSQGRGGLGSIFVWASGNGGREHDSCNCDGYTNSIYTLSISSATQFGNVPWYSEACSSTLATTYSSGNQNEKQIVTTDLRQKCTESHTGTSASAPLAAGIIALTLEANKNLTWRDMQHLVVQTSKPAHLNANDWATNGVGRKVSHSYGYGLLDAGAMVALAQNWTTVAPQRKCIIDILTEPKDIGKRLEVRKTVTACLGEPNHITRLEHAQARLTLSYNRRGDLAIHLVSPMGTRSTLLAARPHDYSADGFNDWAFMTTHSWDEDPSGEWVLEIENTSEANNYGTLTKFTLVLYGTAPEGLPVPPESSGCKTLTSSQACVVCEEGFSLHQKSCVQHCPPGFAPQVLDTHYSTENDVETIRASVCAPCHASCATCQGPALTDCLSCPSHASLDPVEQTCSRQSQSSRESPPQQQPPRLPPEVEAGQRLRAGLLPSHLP
* hit, by the source's call. Most compounds without a hit are left out; they make up all but 1.4% or so of the library.

Screening S=c1[nH]nc(CSCc2ccccc2Cl)n1C1CCCCC1 returned Thrombin inh -2, FXIIa inh 1536 -8, KLK5 inh -26, Calpain2 inh 65*, FXIa inh -3 and Furin inh 1.
Cc1ccc(-c2c[nH]c(=S)n2-c2ccccc2F)cc1 was read as Thrombin inh -13, FXIIa inh 1536 -8, KLK5 inh -10, Calpain2 inh -5, FXIa inh -4 and Furin inh -15.
COC(=O)C(Cc1ccc(OC(=O)c2ccc(C(F)(F)F)cc2)cc1)N1Cc2ccccc2C1=O (stereo not given) was read as Thrombin inh 3, FXIIa inh 1536 15, KLK5 inh -5, Calpain2 inh 71*, FXIa inh 6 and Furin inh -14.
COc1ccc(C2CC(C(F)(F)F)n3nc(C(=O)Nc4ccc5c(c4)OCO5)cc3N2)cc1 (stereo not given) was read as Thrombin inh 36, FXIIa inh 1536 43*, KLK5 inh 17, Calpain2 inh 13, FXIa inh -4 and Furin inh -15.
O=C(CCC(=O)N1CCN(S(=O)(=O)c2ccc(Cl)cc2)CC1)Nc1cccc(Br)c1 was read as Thrombin inh 1, FXIIa inh 1536 16, KLK5 inh -23, Calpain2 inh 83*, FXIa inh 13 and Furin inh -24.
COc1ccc(OC)c(CN2CCN(C(=O)c3cccc4ccccc34)CC2)c1 was read as Thrombin inh 4, FXIIa inh 1536 17, KLK5 inh 44*, Calpain2 inh -1, FXIa inh -1 and Furin inh -18.
CCOc1ccc(-n2c(SCC(N)=O)nc3c([nH]c4ccccc43)c2=O)cc1 was read as Thrombin inh 16, FXIIa inh 1536 8, KLK5 inh 44*, Calpain2 inh 7, FXIa inh 4 and Furin inh -11.
Screening Cc1cc(NC(=O)CN2CCCCC2)no1 returned FXIIa inh 1536 1, KLK5 inh -7, Calpain2 inh -9, FXIa inh -1 and Furin inh -19.
For CCn1cc(CN2CCc3c([nH]c4ccccc34)C2c2cccc(OC)c2)c(C)n1 (stereo not given) the results were Thrombin inh 1, FXIIa inh 1536 5, Calpain2 inh -70, FXIa inh -2 and Furin inh -17.
Screening O=C1NCC(COCc2ccco2)O1 (stereo not given) returned Thrombin inh 103*, FXIIa inh 1536 17, KLK5 inh 32, Calpain2 inh 5, FXIa inh 8 and Furin inh -29.
`CC(C)CC(=O)NC(=S)Nc1ccccc1N1CCCC1` gave Thrombin inh -7, FXIIa inh 1536 -1, KLK5 inh 26, Calpain2 inh 27, FXIa inh -16 and Furin inh -1.
Screening CNC(=O)CSc1nc2nc(C)cc(C)n2n1 returned Thrombin inh 2, FXIIa inh 1536 17, KLK5 inh 3, Calpain2 inh -8, FXIa inh 0 and Furin inh -15.
For COC(=O)c1c(NC(NC(C)=O)C(Cl)(Cl)Cl)sc2c1CCCC2 (stereo not given) the results were Thrombin inh -2, FXIIa inh 1536 8, KLK5 inh -7, Calpain2 inh 55*, FXIa inh 3 and Furin inh -13.
For CC(=O)N1N=C(c2ccccc2OC(=O)/C=C/c2ccccc2)CC1c1ccccc1 (stereo not given) the results were Thrombin inh 2, FXIIa inh 1536 8, KLK5 inh 4, Calpain2 inh -60, FXIa inh 3 and Furin inh -21.
`CCOc1ncccc1C(=O)NCc1ccccc1Cl` gave Thrombin inh -2, FXIIa inh 1536 12, KLK5 inh 3, Calpain2 inh -14, FXIa inh 1 and Furin inh -31.
CC1=CC(=O)c2c(O)ccc(O)c2C1=O was read as Thrombin inh 1, FXIIa inh 1536 6, KLK5 inh -7, Calpain2 inh 47, FXIa inh 1 and Furin inh -14.
For CCOc1ccc(-c2nn(-c3ccccc3)cc2/C=C2\SC(=S)N(Cc3ccco3)C2=O)cc1 the results were Thrombin inh -12, FXIIa inh 1536 10, KLK5 inh -4, Calpain2 inh -50, FXIa inh 0 and Furin inh -1.
`S=c1nc(-c2sccc2OCc2ccc(Cl)cc2Cl)[nH][nH]1` gave Thrombin inh -10, FXIIa inh 1536 8, KLK5 inh -11, Calpain2 inh 93*, FXIa inh 7 and Furin inh 0.
O=C1Nc2ccccc2N(O)N1c1cc(-c2ccccc2)[nH]n1 was read as FXIIa inh 1536 4, KLK5 inh -5, Calpain2 inh -6, FXIa inh 3 and Furin inh -11.
`Cc1ccc(OCC(=O)N2CCCCC2)c(Br)c1` gave Thrombin inh 3, FXIIa inh 1536 1, KLK5 inh 48*, Calpain2 inh 6, FXIa inh -1 and Furin inh -20.
Screening COC(=O)c1ccc(OC)c(CSc2nnc(COc3ccc(Cl)cc3)o2)c1 returned Thrombin inh 3, FXIIa inh 1536 -7, KLK5 inh -11, Calpain2 inh 51*, FXIa inh -9 and Furin inh -28.
`COCc1nnc(NC(=O)c2ccc(NC(=O)C(C)C)cc2)s1` gave Thrombin inh 5, FXIIa inh 1536 23, KLK5 inh 0, Calpain2 inh -14, FXIa inh 8 and Furin inh -18.
For COc1ccc(NC(=O)C2CCCCN2S(=O)(=O)c2ccc(F)cc2)cc1 (stereo not given) the results were Thrombin inh 18, FXIIa inh 1536 18, KLK5 inh 53*, Calpain2 inh 19, FXIa inh 4 and Furin inh -18.
Screening CN(C)C(/C=C/Nc1cccc(Br)c1)=C(C#N)C#N returned Thrombin inh -1, FXIIa inh 1536 15, Calpain2 inh 12, FXIa inh 6 and Furin inh -2.
For Cc1ccc(S(=O)(=O)CC(c2ccccc2)N2CCCCC2)cc1 (stereo not given) the results were Thrombin inh -1, KLK5 inh 3, Calpain2 inh -14, FXIa inh 5 and Furin inh -34.
`O=C(NCc1ccccc1)c1sc(=S)n2c1[nH]c(=O)c1ccccc12` gave Thrombin inh 25, FXIIa inh 1536 16, KLK5 inh 43*, Calpain2 inh 7, FXIa inh 16 and Furin inh -28.
`O=C1CN(O)C=C2N=c3ccccc3=C2N1c1ccc([N+](=O)[O-])cc1` gave Thrombin inh -12, FXIIa inh 1536 5, KLK5 inh -9, Calpain2 inh 58*, FXIa inh -2 and Furin inh -8.
